# APJ antag: antagonists of human apelin receptor APJ, primary screen, CHO-K1 cells, beta-arrestin complementation, luminescence. inhibition, % at 20 µM. P35414. 330,000 compounds, 0.32% hits;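 active = inhibition above about 40% at 20 µM, limit read from the data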;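 also: cells challenged with 10 nM apelin-13 agonist together with compound; plate controls were apelin-13 plus DMSO wells for no effect and DMSO wells lacking apelin-13 for full effect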
# FXN GAA850 act: FXN promoter activators, primary screen, cell-based, luciferase luminescence, HEK293 lucGAA850; HEK293 lucGAA850 FXN promoter luciferase reporter, 24 h; percent of 10 µM SAHA response; 360,000 compounds, 0.56% hits; activation, % at 6 µM;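 active = activation above the average of all compounds screened plus 3 SD, cutoff fixed separately per campaign, cut at about 7.5% in these data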;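 also: 0% = DMSO wells and 100% = 10 µM SAHA wells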
# CCR6 antagonist: CCR6 receptor antagonists, primary screen, cell-based, CHO-K1, luminescence, beta-arrestin, uHTS; C-C chemokine receptor type 6 (Homo sapiens), P51684; CHO-K1 CCR6 PathHunter beta-arrestin, CCL20-stimulated; inhibition, % at 20 µM; 340,000 compounds, 0.49% hits; AID 493098, 2011;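 active = compounds whose inhibition of the agonist-driven luminescence signal at 20 µM reaches about 50%, limit read from the data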;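 also: cells stimulated with CCL20 at 14 nM final; plate controls were DMSO with CCL20 for no effect and DMSO without agonist for full effect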
# Target sequence (P51684 whole entry, looked up): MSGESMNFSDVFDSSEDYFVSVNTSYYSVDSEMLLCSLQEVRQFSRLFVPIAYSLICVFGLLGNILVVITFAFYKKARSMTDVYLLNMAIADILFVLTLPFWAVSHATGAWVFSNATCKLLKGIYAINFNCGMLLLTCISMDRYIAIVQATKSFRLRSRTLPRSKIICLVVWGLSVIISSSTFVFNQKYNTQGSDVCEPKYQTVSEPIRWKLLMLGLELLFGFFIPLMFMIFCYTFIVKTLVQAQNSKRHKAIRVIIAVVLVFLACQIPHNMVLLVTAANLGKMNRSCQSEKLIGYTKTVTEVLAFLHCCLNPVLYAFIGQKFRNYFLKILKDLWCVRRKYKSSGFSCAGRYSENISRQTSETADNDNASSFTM
# APJ agonist: agonists of human apelin receptor APJ, primary screen, CHO-K1 cells, PathHunter beta-arrestin, luminescence | AID 2520, 2010 | 330,000 compounds, 0.11% hits | activation, % at 20 µM | 0% DMSO wells, 100% apelin;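 active = activation more than six SD over the plate average, tested at 20 µM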;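 also: 0% = DMSO alone and 100% = apelin-13 at 10 nM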
#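 Assay system: CHO-K1 cells stably expressing ProLink-tagged human APJ and arrestin–beta-gal acceptor. Compound dosing: 20 µM single point, 1% DMSO. Times: 16-18 h seeding, 90 min dark compound exposure, 60 min detection. Detection: beta-gal luminescence. Evaluation: APJ–arrestin association signal. Controls: negative DMSO alone, positive Apelin-13 at 10 nM.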
# EBI2 antag: EBI2 receptor antagonists, beta-arrestin recruitment, primary screen, cell-based, luminescence, 7a,25-OHC stimulation, uHTS; inhibition, % at 5 µM; AID 651636, 2012; 7a,25-OHC stimulated; 360,000 compounds, 0.81% hits; in the data active = inhibition above about 38%;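 also: enzyme fragment complementation signal reports receptor beta-arrestin coupling in cells; 0% = agonist plus DMSO wells and 100% = wells without agonist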
# CXCR6 block: CXCR6 receptor inhibitors, primary screen, cell-based, beta-arrestin, luminescence, CHO-K1 PathHunter, 1536-well | 360,000 compounds, 0.36% hits | C-X-C chemokine receptor type 6 (Homo sapiens), O00574 | inhibition, % at 20 µM | AID 602244, 2012; in the data active = inhibition above about 34%, passing the limit was not always enough;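 also: antagonist mode with CXCL16 agonist at 10 nM final; 0% = 10 nM CXCL16 with DMSO and 100% = unstimulated wells without agonist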
# GAA30 counter: GAA30 FXN promoter activators, confirmation, counter-screen for GAA850 frataxin promoter activator project, cell-based, luminescence, HEK293, lucGAA30, triplicate | shares compounds with FXN GAA850 act | HEK293 lucGAA30 FXN promoter luciferase, 24 h; DMSO = 0%, 5 µM ipriflavone = 100% | activation, % at 6 µM | 1,900 compounds, 66% hits | AID 588350, 2011;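 active = mean activation above the mean of solvent-only control wells plus 3 SD, cut at about 22% in these data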;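 also: counterscreen of GAA850 promoter hits where activity marks nonselective or luminescence artifacts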
# GAA850 confirm: FXN GAA850 promoter activators in reporter cells, confirmation, cell-based, luminescence, HEK293 lucGAA850, triplicate. 1,900 compounds, 86% hits. shares compounds with FXN GAA850 act. activation, % at 6 µM. HEK293 lucGAA850 FXN promoter luciferase reporter, 24 h; 100% = activation by SAHA. AID 588351, 2011;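 active = mean activation above a set limit taken from the primary screen, cut at about 8% in these data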;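 also: 0% = DMSO wells and 100% = 10 µM SAHA wells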
# An asterisk follows results filed as active; x = no result shown. A selection: hits, their analogues and other compounds. The true share with any hit is near 2%.
SMILES,APJ antag,FXN GAA850 act,CCR6 antagonist,APJ agonist,EBI2 antag,CXCR6 block,GAA30 counter,GAA850 confirm
Cc1ccc(NC(=O)CCc2nnc3ccc(N4CCOCC4)nn23)cc1C,1,13*,1,-2,-5,-1,11,3
CCN(CC)S(=O)(=O)c1cc(NC(=O)Cn2ncc(Cl)c(Cl)c2=O)ccc1C,25,12*,29,-3,25,20,11,15*
CCCCOC(=O)Nc1ccc(N2CCCCC2)cc1,15,8.1*,12,-2,8,2,93*,31*
C=CCc1c(C)nc(-c2ccccc2)nc1N/N=C/c1ccccc1,0,0,11,0,2,-5,x,x
O=C(c1ccco1)N1CCN(S(=O)(=O)c2cccs2)CC1,-11,0,-4,-2,-14,-2,x,x
CC(=O)Nc1sc2c(c1-c1nc3ccccc3s1)CCN(C(C)C)C2,5,34*,1,-6,13,1,-33,91*
O=C(Cn1ncc(Cl)c(Cl)c1=O)c1ccc2c(c1)OCCO2,0,8.6*,18,-1,6,29,8,18*
CCS(=O)(=O)Nc1cc(-c2nc3cccnc3s2)ccc1C,14,7.9*,3,6,-2,1,117*,34*
C=CCc1c(C)nc(-c2ccccc2)nc1Nc1ccccc1O,1,7.9*,1,-9,17,-12,30*,21*
CC(C)CC(=O)N1CCN(C(=O)c2cccc(F)c2)CC1,10,0,-16,0,-4,-4,x,x
CC[C@@]1(C(=O)OC)N[C@H](CN(C)C(=O)Nc2ccc(C)cc2)[C@@H]2C(=O)N(Cc3ccccc3)C(=O)[C@@H]21,3,15*,7,-4,-6,1,42*,14*
c1ccc(CSc2nc3ccccc3[nH]2)cc1,4,7.9*,11,-5,9,-3,91*,29*
CCn1c(O)c(N=Nc2ccc3ccccc3n2)c2ccccc21,13,7,13,-2,29,4,x,x
FC(F)Oc1ccc(C2N=C(c3ccccc3)NO2)cc1 (centres undefined),14,7.9*,0,0,2,-4,118*,41*
O=C(NCCC1=CCCCC1)c1coc(=O)c(Br)c1,6,17*,11,-4,15,-1,-3,26*
Cc1nn(-c2ccccc2)c(Cl)c1/C=N/NC(N)=O,0,5,3,3,-9,-6,x,x
CCCCNc1ccc(C(F)(F)F)cc1S(=O)(=O)NCCc1ccc(F)cc1,x,12*,23,x,5,-2,33*,17*
CC(C)(C)OC(=O)C[C@@H]1C/C=C\C[C@H](CC(=O)NCCO)C(=O)N2CCC[C@@H]2COC1=O,-4,0,8,-2,3,-2,x,x
CCOc1ccc(/C=C2/SC(=S)N(C(C(=O)O)c3ccccc3)C2=O)cc1OCC (centres undefined),x,2,30,x,-7,25,x,x
O=C(C1CCCCC1)N1CCCn2c1nc1ccccc12,4,2,-3,-3,2,-23,x,x
COc1ccc(Cl)cc1CC1(C)C(=O)Nc2ccc(-c3ccccc3OC)cc21 (centres undefined),x,12*,x,x,6,3,33*,12*
Cc1ccc(Cn2c(SCC(=O)NCc3ccco3)nc3ccsc3c2=O)cc1,13,8.8*,16,-3,9,-2,31*,17*
COc1ccccc1Nc1cc(C)nc(Nc2ccccc2OC)n1,8,1,13,-3,16,-7,x,x
O=C1[C@H]2[C@@H](c3ccc(F)cc3)N3C(=O)N(c4ccccc4)C(=O)[C@@]3(Cc3ccccc3)[C@H]2C(=O)N1C1CCCCC1,-5,10*,8,-5,-1,-10,23*,7
C[C@H](CO)N1C[C@H](C)[C@H](CN(C)S(=O)(=O)c2ccc(Cl)cc2)OCc2ccccc2-c2c(n(C)c3ccccc23)C1=O,x,12*,x,x,16,0,5,9.8*
SMILES,APJ antag,FXN GAA850 act,CCR6 antagonist,APJ agonist,EBI2 antag,CXCR6 block,GAA30 counter,GAA850 confirm
COC(=O)C1=CN(c2ccc(OC)cc2OC)C(N)=C(C#N)C1c1cccc([N+](=O)[O-])c1 (centres undefined),x,x,x,x,7,x,x,x
CC(=O)Nc1ccc(S(=O)(=O)N2CCC(NC(=O)C(Cc3ccccc3F)NC(C)=O)CC2)cc1 (centres undefined),-3,-1,2,-4,2,0,x,x
CN(CC(=O)Nc1ccc(F)cc1)C(=O)CN1C(=O)NC2(CCCC2)C1=O,-27,1,5,-5,1,-4,x,x
C/C=C/Cn1c(SCc2ccc(C)cc2)nc2c1c(=O)[nH]c(=O)n2C,17,8.7*,2,-1,5,-2,23*,21*
CC[C@@]12C(=O)N(c3ccccc3)C(=O)N1[C@H](c1ccc(OC)cc1)[C@@H]1C(=O)N(C(C)(C)C)C(=O)[C@@H]12,8,11*,1,-4,1,-1,35*,14*
CCc1ccc2[nH]c(=O)c(C(c3nnnn3Cc3ccc(OC)cc3)N3CCOCC3)cc2c1 (centres undefined),13,3,-2,-5,-8,-2,x,x
Nc1ccc2cc3[nH]c4cc(N)ccc4c3nc2c1,x,12*,3,x,-4,-2,-84,1
CC(C)Oc1cccc(-c2cc(C(=O)NN3CCOCC3)c3ccccc3n2)c1,15,0,1,4,2,-4,x,x
CC(C)N1CC2(CC(c3ccccc3C(F)(F)F)=NO2)CN1C(=O)c1ccco1 (centres undefined),x,0,x,x,11,1,x,x
COc1ccccc1NC(=O)c1coc(=O)c(Br)c1,1,7.9*,0,-4,-2,2,129*,69*
CCOC(=O)/C(C#N)=N/Nc1c(C)n(C)n(-c2ccccc2)c1=O,13,2,17,-1,8,11,x,x
O=C(Oc1c(CN2CCOCC2)cc(Cl)c2cccnc12)c1ccccc1Cl,11,13*,42,-2,53*,28,3,19*
Cc1nnc(SCc2cccc3ccccc23)s1,-2,7.6*,0,0,0,2,80*,29*
